# Measured values as given in ChEMBL document CHEMBL1143271, “Synthesis and CB1 cannabinoid receptor affinity of 4-alkoxycarbonyl-1,5-diaryl-1,2,3-triazoles” (Bioorg Med Chem Lett, 2009).
# Target: Cannabinoid receptor 1 (Rattus norvegicus, UniProt P20272)
# Assay: Displacement of [3H]SR141716 from CB1 receptor in rat cerebellum homogenate
# Assay type: tissue-based
# Method in brief: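 Competition binding against [3H]SR141716 in rat cerebellum homogenates. Each concentration was run in triplicate, and each experiment was repeated three times. Data were fitted by non-linear regression, and values are mean ± SEM of three experiments.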
# Sequence of Cannabinoid receptor 1 (P20272 whole entry): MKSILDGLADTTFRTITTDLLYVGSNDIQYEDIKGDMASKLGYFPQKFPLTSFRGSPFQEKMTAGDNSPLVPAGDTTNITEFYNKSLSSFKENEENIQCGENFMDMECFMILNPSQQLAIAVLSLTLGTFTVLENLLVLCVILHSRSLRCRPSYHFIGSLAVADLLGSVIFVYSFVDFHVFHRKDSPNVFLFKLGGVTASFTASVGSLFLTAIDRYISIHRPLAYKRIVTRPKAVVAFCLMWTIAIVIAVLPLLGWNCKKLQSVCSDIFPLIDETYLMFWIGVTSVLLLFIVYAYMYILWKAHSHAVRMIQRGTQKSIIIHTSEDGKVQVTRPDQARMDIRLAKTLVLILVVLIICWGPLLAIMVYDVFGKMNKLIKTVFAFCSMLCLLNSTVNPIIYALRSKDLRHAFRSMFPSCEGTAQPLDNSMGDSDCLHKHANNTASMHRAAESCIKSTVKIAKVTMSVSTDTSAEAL
row,SMILES,Ki [nM]
1,O=C(NN1CCCCC1)c1nnn(-c2ccc(Cl)cc2Cl)c1-c1ccc(Cl)cc1,590
2,O=C(Oc1ccccc1)c1nnn(-c2ccc(Cl)cc2Cl)c1-c1ccc(Cl)cc1,11
3,O=C(OCc1ccccc1)c1nnn(-c2ccc(Cl)cc2Cl)c1-c1ccc(Cl)cc1,97
4,COC(=O)c1nnn(-c2ccc(Cl)cc2)c1-c1ccc(Cl)cc1,4400
5,CCCOC(=O)c1nnn(-c2ccc(Cl)cc2Cl)c1-c1ccc(Cl)cc1,4.6
6,Clc1ccc(-c2cnnn2-c2ccc(Cl)cc2)cc1,6900
7,Clc1ccc(-c2cnnn2-c2ccc(Cl)cc2Cl)cc1,1420
8,O=C(OC1CCCCC1)c1nnn(-c2ccc(Cl)cc2Cl)c1-c1ccc(Cl)cc1,240
9,CCOC(=O)c1nnn(-c2ccc(Cl)cc2Cl)c1-c1ccc(Cl)cc1,180
10,COC(=O)c1nnn(-c2ccc(Cl)cc2Cl)c1-c1ccc(Cl)cc1,66
